Assay outcomes deposited in PubChem BioAssay by several laboratories.
ADAM17 inh: inhibits human ADAM17. P78536. recombinant ADAM17, EDANS/DABCYL FRET peptide cleavage. inhibition, % at 6.95 µM. 370,000 tested, 0.83% active. AID 720648;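 active = inhibition above the mean of compounds lying between control limits plus 3 SD, set per campaign, cut at about 8.5% in these data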;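 also: 0% = DMSO-only wells as the low control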
Target sequence (P78536 215-824 limits assumed): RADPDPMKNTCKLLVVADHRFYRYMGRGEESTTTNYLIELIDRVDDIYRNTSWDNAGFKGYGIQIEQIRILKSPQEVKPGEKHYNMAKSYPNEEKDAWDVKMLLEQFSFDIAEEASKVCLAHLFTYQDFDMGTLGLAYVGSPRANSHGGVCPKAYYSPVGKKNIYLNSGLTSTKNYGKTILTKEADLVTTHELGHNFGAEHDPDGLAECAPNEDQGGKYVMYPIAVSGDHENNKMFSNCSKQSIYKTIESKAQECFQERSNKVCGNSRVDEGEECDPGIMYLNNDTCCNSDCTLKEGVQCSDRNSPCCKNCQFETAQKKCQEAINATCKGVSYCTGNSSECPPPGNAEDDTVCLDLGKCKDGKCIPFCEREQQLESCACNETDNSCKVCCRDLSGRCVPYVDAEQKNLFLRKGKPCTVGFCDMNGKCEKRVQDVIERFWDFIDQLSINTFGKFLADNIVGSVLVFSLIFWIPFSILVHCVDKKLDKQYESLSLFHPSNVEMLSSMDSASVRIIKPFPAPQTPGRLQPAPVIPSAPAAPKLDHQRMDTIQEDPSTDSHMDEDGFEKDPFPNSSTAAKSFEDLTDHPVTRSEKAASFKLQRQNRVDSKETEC
CendR NRP1 mod: alters CendR peptide binding to human NRP-1. FAM-RPARPAR peptide binding to NRP-1, fluorescence polarization. inhibition, % at 25 µM. 360,000 tested, 0.85% active;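 active = inhibition or corrected inhibition above about 18%, plus a signal ratio from 0.5 to 1.5, limit read from the data, passing the limit was not always enough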
CaV13 ICDI inh: Primary screen for inhibitors of IQ motif and Ca2+-dependent inactivation inhibitor domain binding in CACNA1D, Förster resonance energy transfer in living cells, …; inhibition, % at 12.3 µM; 340,000 tested, 0.098% active; HEK cells, CFP/YFP FRET ICDI-IQ, plate reader, 10 min; percent FRET-ratio fall versus neutral wells; AID 743397;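 active = mean replicate inhibition of at least 30% and at least 1% of replicates passing that level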;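 also: 0% = median of the neutral control wells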
Arr AP2 block: inhibitors of human beta-arrestin and AP2 interaction. FITC-arrestin peptide / GST-AP2 beads, flow cytometry; AP2 beta2 appendage carries R879A mutation. inhibition, % at 10 µM. 340,000 tested, 0.31% active. AID 504490;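 active = inhibition above a set limit, near 3 SD of compounds lacking own fluorescence, cut at about 54% in these data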;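 also: plate controls were DMSO wells for no effect and 5 µM unlabelled arrestin peptide for full effect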
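System: GST-AP2 R879A glutathione beads; medium: PBS, Tween 20 0.05%, BSA 0.1%; reagent: fluorescein-tagged arrestin peptide at 50 nM final; schedule: pre-incubation 12 min, peptide binding 1 h, room temperature; detection: flow cytometry, FL1 (488/535 nm); read-out: inhibition as reduced fluorescein signal on beads, percent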
FAS-TE inh: FAS thioesterase (human) inhibition; P49327; 360,000 tested, 0.67% active; recombinant FAS-TE, OMFH fluorogenic substrate, fluorescence endpoint; inhibition, % at 15 µM;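 active = compounds whose normalised, plate-corrected inhibition of enzyme fluorescence in the single-dose primary screen is 50% or more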;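 also: 0% = DMSO with enzyme and 100% = substrate without enzyme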
ADAM10 inh: inhibits human ADAM10; recombinant ADAM10, EDANS/DABCYL FRET peptide cleavage, 3 h; inhibition, % at 7 µM; 370,000 tested, 0.62% active; AID 720582;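 active = inhibition above a per-campaign cutoff equal to the mean of compounds falling between control-based bounds plus 3 SD, cut at about 20% in these data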;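 also: 0% = DMSO wells while the 100% control is not disclosed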
ADAM10 confirm: human ADAM10 inhibition, confirmation. shares compounds with ADAM10 inh. ADAM10 QFRET peptide cleavage, EDANS fluorescence. inhibition, % at 6.95 µM. 2,100 tested, 1% active;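 active = inhibition above about 20% chosen separately for each screening run, limit read from the data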;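 also: 0% = DMSO wells and 100% = marimastat wells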
ADAM17 ctr: counter-screen for ADAM10 exosite inhibitors: inhibitors of human ADAM17 | shares compounds with ADAM10 inh | ADAM17 QFRET peptide cleavage, EDANS fluorescence | inhibition, % at 6.95 µM | 2,100 tested, 0.5% active | AID 743214;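 active = mean triplicate inhibition above the solvent-only control wells' mean plus 3 SD, cut at about 12% in these data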;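 also: 0% = DMSO wells and 100% = marimastat wells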
Starred values were filed as active, the others as inactive; . = no result shown. A selection: hits, their analogues and other compounds. The true share with any hit is near 2.9%.

SMILES	ADAM17 inh	CendR NRP1 mod	CaV13 ICDI inh	Arr AP2 block	FAS-TE inh	ADAM10 inh	ADAM10 confirm	ADAM17 ctr
O=C(NC(NC(=S)Nc1ccc(Cl)c(Cl)c1)C(Cl)(Cl)Cl)c1ccco1 (centres undefined)	9	-8	.	4	24	29*	4	2
Cc1cc(C)cc(N(CC(=O)N2CCc3ccccc32)S(=O)(=O)c2c(C)noc2C)c1	-2	0	-3	24	36	-11	.	.
CCOC(=O)C(=O)N(C)c1c(CC)nc2c(OCc3ccccc3OC)cccn12	-1	15	-10	.	-5	-6	.	.
CCOC(=O)C1=CN(Cc2cccc(F)c2)S(=O)(=O)NC1c1cccc(OC)c1 (centres undefined)	-4	1	-6	16	14	-3	.	.
N#Cc1cccc(-c2csc(C(O)(c3ccccc3)C(F)(F)F)n2)c1 (centres undefined)	8	-11	-13	.	40	20*	4	1
CC(=O)c1ccccc1-c1csc2ncnc(Sc3nnnn3C)c12	-6	18	-4	3	-9	76*	1	0
Nc1cccc2nc3ccccc3cc12	.	8	.	-7	0	.	.	.
CC(=O)NC(c1ccccc1)c1nc(-c2ccccc2)cs1 (centres undefined)	-3	-1	-7	.	-3	-12	.	.
N#Cc1nc(COc2ccc(Br)cc2)oc1N1CCCC1	5	-11	-1	27	20	21*	2	0
COc1ccccc1NCC(O)COc1ccc(C(C)(C)C)cc1 (centres undefined)	5	-1	-5	0	29	21*	2	1
COC(=O)[C@]12C[C@H](CC(=O)N3CCCCC3)C(=O)N(CCc3ccc(OC)c(OC)c3)C1=C[C@H](C1CCCC1)O[C@@H]2C	3	.	.	.	.	6	.	.
OC[C@H]1O[C@@H](c2nc(-c3cccc4ccccc34)no2)[C@H](O)[C@@H]1O	-6	3	-6	.	-10	-27	.	.
C=CCn1c(SCC(=O)Nc2cccnc2Cl)nnc1-c1ccc(Cl)cc1	-5	-4	-8	15	-3	-4	.	.
CC1(OC(=O)C2CCCC2)C(=O)C=C2C=C(c3ccsc3)N(C3CC3)C=C2C1=O (centres undefined)	-10	-18	-5	24	-8	-19	.	.
CCn1nc(C)c(C(=O)Nc2cc(Oc3cc(C)cc(C)c3)cc([N+](=O)[O-])c2)c1C	5	-1	-6	3	46	21*	6	2
O=[N+]([O-])c1cccc(S(=O)(=O)Nc2cccc(-c3ccc(N4CCCC4)nn3)c2)c1	3	-3	-5	-5	45	5	.	.
Nc1cc([N+](=O)[O-])cc2oc(-c3ccccc3)cc12	5	-39	-21	-1	18	25*	2	2
COc1ccccc1C(=O)NC(=S)Nc1cccc2cc(O)ccc12	6	4	.	-5	14	25*	9	3
CCOC(=O)c1c(CN2CCN(c3ccccc3)CC2)oc2cc(Br)c(O)cc12	7	6	-22	-12	15	21*	5	2
CCOC(=O)Cn1c(S(=O)(=O)Cc2ccc(F)cc2)nc(-c2ccccc2)c1-c1ccccc1	2	-6	-7	36	28	3	.	.
COC(=O)[C@]12C[C@H](CC(=O)NCc3ccccc3)C(=O)N(Cc3ccco3)C1=C[C@H](C1CCCC1)O[C@@H]2C	3	.	.	.	.	10	.	.
Cc1ccc(S(=O)(=O)Nc2ccc(N=Nc3ccc(O)cc3)cc2)cc1	2	-5	9	28	25	22*	2	0
COc1cc(C(=O)NCC(=O)NCCN2C(=O)S/C(=C\c3ccccc3Cl)C2=O)cc(OC)c1OC	6	-2	-1	6	10	20*	0	0
Cc1nc(CS(=O)(=O)c2ccccn2)sc1C(=O)NNC(=O)c1ccc(Cl)cc1	0	1	-18	-9	2	-2	.	.
O=C(Nc1ccc2c(c1)N(Cc1ccccc1)C(=O)c1ccccc1S2)NC1CC1	7	4	-4	8	14	21*	4	1
